In ChEMBL document CHEMBL1932980, “Structure-activity relationships of 2-amino-3-aroyl-4-[(4-arylpiperazin-1-yl)methyl]thiophenes. Part 2: Probing the influence of diverse substituents at the phenyl of the arylpiperazine moiety on allosteric enhancer activity at the A₁ adenosine receptor” (Bioorg Med Chem, 2012):

Columns and labels:
[1] = molecular target: T1, Adenosine receptor A1 (Homo sapiens) (UniProt P30542); test: Allosteric enhancer activity at recombinant human A1 adenosine receptor expressed in CHO cells assessed as change in forskolin-induced cAMP production at 0.01 uM after 6 mins by radioimmunoassay; format: functional, cell-based
T1 sequence (whole entry): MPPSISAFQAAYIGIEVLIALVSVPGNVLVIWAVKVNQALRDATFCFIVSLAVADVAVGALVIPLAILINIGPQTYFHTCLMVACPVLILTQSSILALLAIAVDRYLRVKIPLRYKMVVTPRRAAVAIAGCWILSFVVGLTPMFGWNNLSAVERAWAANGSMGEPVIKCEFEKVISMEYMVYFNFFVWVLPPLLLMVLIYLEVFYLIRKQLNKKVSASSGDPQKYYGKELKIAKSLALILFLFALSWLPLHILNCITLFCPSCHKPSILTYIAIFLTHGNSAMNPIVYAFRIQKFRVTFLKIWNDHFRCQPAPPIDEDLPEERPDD
Method in brief: (§1)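 hA1CHO cells (about 8000 fmol/mg protein) thawed from low-passage stocks, grown in Ham's F-12 with 10% FBS and G-418, then plated 48 h. Test compound at 0.01, 0.1, 1 or 10 µM with CPA (0.05–0.1 nM) for 6 min at 36 °C. Stopped with HCl (final 50 mM). cAMP in acidified extracts measured by radioimmunoassay. Reference enhancer run in each experiment. Four experiments per concentration.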

[2] = molecular target: T1, Adenosine receptor A1 (Homo sapiens); test: Allosteric enhancer activity at recombinant human A1 adenosine receptor expressed in CHO cells assessed as change in forskolin-induced cAMP production at 0.1 uM after 6 mins by radioimmunoassay; format: functional, cell-based; method in brief: as §1
[3] = molecular target: T1, Adenosine receptor A1 (Homo sapiens); test: Allosteric enhancer activity at recombinant human A1 adenosine receptor expressed in CHO cells assessed as change in forskolin-induced cAMP production at 1 uM after 6 mins by radioimmunoassay; format: functional, cell-based; method in brief: as §1
[4] = molecular target: T1, Adenosine receptor A1 (Homo sapiens); test: Allosteric enhancer activity at recombinant human A1 adenosine receptor expressed in CHO cells assessed as change in forskolin-induced cAMP production at 10 uM after 6 mins by radioimmunoassay; format: functional, cell-based; method in brief: as §1
[5] = molecular target: T1, Adenosine receptor A1 (Homo sapiens); test: Displacement of [3H]DPCPX from recombinant human A1 adenosine receptor expressed in CHO cells at 10 uM after 120 mins by scintillation counting; format: cell-based
Method in brief: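 Membranes from hA1CHO cells incubated with 1 nM [3H]DPCPX in 50 mM Tris–HCl pH 7.4 at 25 °C for 120 min. Compound added from a 100-fold DMSO stock, so 1% DMSO final, also present in controls. Bound ligand separated on GF/B filters and counted by scintillation. Result given as % of control specific binding.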

[6] = molecular target: Adenosine receptor A2a (Homo sapiens) (UniProt P29274); test: Displacement of [3H]ZM241385 from recombinant human A2A adenosine receptor expressed in CHO cells at 10 uM after 60 mins by scintillation counting; format: cell-based
Chain of Adenosine receptor A2a (Homo sapiens) (P29274 whole entry): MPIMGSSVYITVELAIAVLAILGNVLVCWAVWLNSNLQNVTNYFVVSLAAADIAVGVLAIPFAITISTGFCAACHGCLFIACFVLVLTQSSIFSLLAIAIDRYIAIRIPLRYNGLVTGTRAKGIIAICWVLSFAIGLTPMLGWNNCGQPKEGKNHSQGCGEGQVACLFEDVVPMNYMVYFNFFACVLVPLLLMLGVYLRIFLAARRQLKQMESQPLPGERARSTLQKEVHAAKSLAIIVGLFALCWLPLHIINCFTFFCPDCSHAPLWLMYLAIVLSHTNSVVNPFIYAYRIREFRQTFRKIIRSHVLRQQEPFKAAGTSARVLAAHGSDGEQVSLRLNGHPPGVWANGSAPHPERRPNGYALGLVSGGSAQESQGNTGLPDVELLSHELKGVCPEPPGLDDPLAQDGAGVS
Method in brief: (§2)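 Membranes from hA2ACHO cells incubated with 1 nM [3H]ZM 241385 in 50 mM Tris–HCl, 10 mM MgCl2, pH 7.4 at 4 °C for 60 min. Compound added from a 100-fold DMSO stock, 1% DMSO final, also in controls. Separated by GF/B filtration and counted by scintillation. Result given as % of control specific binding.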

[7] = molecular target: T2, Adenosine receptor A3 (Homo sapiens) (UniProt P0DMS8); test: Displacement of [3H]MRE3008F20 from recombinant human A3 adenosine receptor expressed in CHO cells at 10 uM after 120 mins by scintillation counting; format: cell-based
T2 sequence (whole entry): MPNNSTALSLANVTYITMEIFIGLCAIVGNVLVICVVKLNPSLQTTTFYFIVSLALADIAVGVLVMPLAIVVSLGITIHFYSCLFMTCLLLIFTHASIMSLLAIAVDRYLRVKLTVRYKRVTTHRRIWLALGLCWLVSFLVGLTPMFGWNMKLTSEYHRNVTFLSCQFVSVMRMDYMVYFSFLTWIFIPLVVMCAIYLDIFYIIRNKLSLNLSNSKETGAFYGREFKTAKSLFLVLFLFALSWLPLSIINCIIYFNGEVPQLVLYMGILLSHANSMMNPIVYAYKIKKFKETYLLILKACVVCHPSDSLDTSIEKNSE
Method in brief: as §2, with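 “from hA3CHO” for “from hA2ACHO”, “with 2” for “with 1”, “nM [3H]MRE 3008F20” for “nM [3H]ZM 241385”, “MgCl2, 1 mM EDTA,” for “MgCl2,”, “for 120” for “for 60”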

[8] = molecular target: T1, Adenosine receptor A1 (Homo sapiens); test: Binding affinity to recombinant human A1 adenosine receptor allosteric site expressed in CHO cells assessed as [3H]CCPA Bmax shift at 10 uM after 90 mins relative to control; format: cell-based
Method in brief: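 Saturation binding of [3H]CCPA (0.05–20 nM) to hA1CHO membranes. Membranes pretreated with adenosine deaminase 3 UI/mL for 30 min at 37 °C. Run in triplicate, 90 min at 25 °C, in 50 mM Tris–HCl pH 7.4, with or without test compound at final 10 µM. Nonspecific binding taken with 1 µM R-PIA. Bmax fitted by LIGAND. Shift is the fold of Bmax increase over control.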

[9] = molecular target: T1, Adenosine receptor A1 (Homo sapiens); test: Binding affinity to recombinant human A1 adenosine receptor allosteric site expressed in CHO cells assessed as [3H]DPCPX Bmax shift at 10 uM after 90 mins relative to control; format: cell-based
Method in brief: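 Saturation binding of [3H]DPCPX (0.05–20 nM) to hA1CHO membranes, run in triplicate, 90 min at 25 °C, in 50 mM Tris–HCl pH 7.4, with or without test compound at final 10 µM. Nonspecific binding taken with 1 µM DPCPX. KD and Bmax fitted by LIGAND. Shift is the fold of Bmax increase over control.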

[10] = molecular target: T1, Adenosine receptor A1 (Homo sapiens); test: Binding affinity to recombinant human A1 adenosine receptor allosteric site expressed in CHO cells assessed as potentiation of CCPA-induced [3H]DPCPX displacement at 10 uM after 90 mins relative to control; format: cell-based
Method in brief: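 Competition of CCPA (0.01 nM–1 µM) against 1 nM [3H]DPCPX on hA1CHO membranes, run in triplicate, 90 min at 25 °C, in 50 mM Tris–HCl pH 7.4, with or without test compound at 10 µM. Nonspecific binding taken with 1 µM DPCPX. Ki by Cheng–Prusoff. Shift = Ki(CCPA)/Ki(CCPA + 10 µM compound).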

Compound	Activity [1]	Activity [2]	Activity [3]	Activity [4]	inhibition [5]	inhibition [6]	inhibition [7]	fold change (FC) [8]	fold change (FC) [9]	fold change (FC) [10]
Nc1scc(CN2CCN(c3c(F)cccc3F)CC2)c1C(=O)c1cccc(C(F)(F)F)c1	2.1%	1.3%	1.3%	4%	0%	0%	0%	1.1	0.9	1.2
Nc1scc(CN2CCN(c3cccc(C(F)(F)F)c3)CC2)c1C(=O)c1ccc(Cl)cc1	-8.2%	-30%	-72%	-80%	0%	3%	0%	5.3	1	4.3
Nc1scc(CN2CCN(C3CCCC3)CC2)c1C(=O)c1ccc(Cl)cc1	9.1%	2.1%	10%	-30%	0%	3%	3%	1.1	0.9	1.3
Nc1scc(CN2CCN(c3cccc4ccccc34)CC2)c1C(=O)c1ccc(Cl)cc1	8.7%	0%	2.9%	-21%	1%	0%	0%	1.1	0.9	1.3
Nc1scc(CN2CCC(c3ccc(Cl)cc3)CC2)c1C(=O)c1ccc(Cl)cc1	0%	-2.3%	-24%	-61%	0%	0%	6%	3.9	1	3.3
Nc1scc(CN2CCN(c3ccc([N+](=O)[O-])cc3)CC2)c1C(=O)c1ccc(Cl)cc1	-12%	-13%	-8.3%	-17%	1%	1%	2%	1.1	0.9	4.2
Nc1scc(CN2CCN(c3cccc(F)c3)CC2)c1C(=O)c1cccc(C(F)(F)F)c1	-11%	-12%	-35%	-62%	0%	0%	0%	6	1.1	4.7
Nc1scc(CN2CCN(c3ccc(C(F)(F)F)cc3)CC2)c1C(=O)c1cccc(C(F)(F)F)c1	-12%	-11%	-27%	-47%	0%	0%	0%	4.4	1	3.4

Now from value to compound:

Activity [1]	Activity [2]	Activity [3]	Activity [4]	inhibition [5]	inhibition [6]	inhibition [7]	fold change (FC) [8]	fold change (FC) [9]	fold change (FC) [10]	Compound
-3.2%	-34%	-78%	-87%	0%	0%	1%	7.2	1.1	5.5	Nc1scc(CN2CCN(c3ccc(F)c(F)c3)CC2)c1C(=O)c1ccc(Cl)cc1
-2.2%	4.2%	-43%	-82%	0%	1%	0%	4.5	1	3.7	Nc1scc(CN2CCN(Cc3ccc(Cl)cc3)CC2)c1C(=O)c1ccc(Cl)cc1
-2.1%	2%	-5.2%	-18%	2%	1%	0%	1.2	0.9	1.4	Nc1scc(CN2CCN(c3ccccc3Cl)CC2)c1C(=O)c1ccc(Cl)cc1
2%	-11%	-54%	-74%	0%	0%	0%	4.4	1	3.7	Nc1scc(CN2CCN(c3ccc(Cl)cc3Cl)CC2)c1C(=O)c1ccc(Cl)cc1
-2.5%	-12%	-47%	-60%	0%	0%	3%	5.7	1	4.5	Nc1scc(CN2CCN(c3ccc(Cl)c(C(F)(F)F)c3)CC2)c1C(=O)c1ccc(Cl)cc1
-9.2%	-9.4%	-57%	-81%	0%	0%	1%	5.3	1	4.3	Nc1scc(CN2CCN(c3ccc(Cl)cc3F)CC2)c1C(=O)c1ccc(Cl)cc1
-13%	-5%	-66%	-79%	0%	0%	2%	6.2	1.1	4.8	Nc1scc(CN2CCN(c3cc(F)cc(F)c3)CC2)c1C(=O)c1ccc(Cl)cc1
15%	0%	-2.2%	-47%	0%	0%	1%	3.3	0.9	2.9	Nc1scc(CN2CCN(c3c(Cl)cccc3Cl)CC2)c1C(=O)c1ccc(Cl)cc1
6.1%	-6.2%	-39%	-70%	0%	0%	0%	5.2	1.1	4.2	Nc1scc(CN2CCN(c3ccc(F)cc3Cl)CC2)c1C(=O)c1ccc(Cl)cc1
